Measurements pooled from the literature.
Lines come from different studies, so protocols differ.
EP300: Histone acetyltransferase p300 (EP300, Homo sapiens, UniProt Q09472)

SMILES | target | test | setting | measurement | value
Cc1cc(O)c(C=O)c2c1C(=O)Oc1c(C)c(O)c3c(c1O2)C(O)OC3=O (centres unmarked) | N-lysine methyltransferase KMT5A (KMT5A, Homo sapiens, UniProt Q9NQR1) | cell-free assay | 10 µM | inhibition | -14%
Cc1cnc(Nc2ccc(OCCN3CCCC3)cc2)nc1Nc1cccc(S(=O)(=O)NC(C)(C)C)c1 | EP300 | thermal stability, DSF | 10 µM | ΔTm | 2.76 °C
CCCOc1ccc(OC)c(F)c1C(=O)c1ccc(C(=O)N[C@@H]2CNC[C@H]2NC(=O)c2ccc3[nH]ncc3c2)cc1 | Tyrosine-protein kinase ABL1 (ABL1, Homo sapiens, UniProt P00519, T315I) | enzyme activity, inhibitor | 10 µM | remaining activity | 85%
Cc1ccc(Nc2nccc(N(C)c3ccc4c(C)n(C)nc4c3)n2)cc1S(N)(=O)=O | cAMP-dependent protein kinase catalytic subunit alpha (PRKACA, Bos taurus, UniProt P00517) | enzyme activity, inhibitor | 10 µM | inhibition | -19%
Nc1ncnc2occ(-c3ccc(NC(=O)Nc4cc(C(F)(F)F)ccc4F)cc3)c12 | Serine/threonine-protein kinase RIO1 (RIOK1, Homo sapiens, UniProt Q9BRS2) | cell-free assay, inhibitor | 20 µM | remaining signal | 89%
COc1cc(-c2cc(-c3ccc(N4CCNCC4)cc3)cnc2N)cc(OC)c1OC | Tyrosine-protein kinase ABL1 (ABL1, Homo sapiens, UniProt P00519, H396P) | enzyme activity, inhibitor | 1 µM | inhibition | 96%
C[S+]([O-])c1ccc(-c2nc(-c3ccncc3)c(-c3ccc(F)cc3)[nH]2)cc1 (centres unmarked) | EP300 | thermal stability, DSF | 10 µM | ΔTm | 0.35 °C
NS(=O)(=O)c1ccc(Nc2nc(-c3ccc(F)cc3)c3ccccc3n2)cc1 | EP300 | binding, competition with immobilised ligand | 1 µM | remaining binding | 62%
Cc1ccc(C(=O)Nc2ccc(CN3CCN(C)CC3)c(C(F)(F)F)c2)cc1C#Cc1cnc2cccnn12 | Serine/threonine-protein kinase Nek10 (NEK10, Homo sapiens, UniProt Q6ZWH5) | enzyme activity, inhibitor | 23.5 nM | remaining activity | 100%
Cc1cc(NC(=O)c2cccc3cc(-c4cccc5[nH]nc(N)c45)ccc23)ccc1F | Tyrosine-protein kinase ABL1 (ABL1, Homo sapiens, UniProt P00519) | enzyme activity, inhibitor | 0.1 µM | activity vs control | 85%
Cc1cnc(NC2CCOCC2)nc1-n1cnc(C(=O)NC(CN)c2cc(F)cc(Cl)c2)c1 (centres unmarked) | Tyrosine-protein kinase ABL1 (ABL1, Homo sapiens, UniProt P00519, M351T) | enzyme activity, inhibitor, radiometric | 1 µM | remaining activity | 95%
CN(C)C1CCN(CC#Cc2nn(C3CCCC3)c3nc(NCc4ccccc4)ncc23)C1 (centres unmarked) | Misshapen-like kinase 1 (MINK1, Homo sapiens, UniProt Q8N4C8) | enzyme activity, inhibitor, FRET | 10 µM | inhibition | 55%
Oc1cccc(Nc2nc(-c3ccc(F)cc3F)cs2)c1 | Androgen receptor (AR, Homo sapiens, UniProt P10275) | cell-free assay | 10 µM | inhibition | 26.5%
c1ccc([C@H]2O[C@H]2c2ccccc2)cc1 | Epoxide hydrolase 1 (EPHX1, Homo sapiens, UniProt P07099) | enzyme activity, substrate | pH 9 | Km | 141 µM
